Values after ≈ are worked out from the molar mass of the structure shown.
Columns and labels:
Type in all cases: functional
[1] = test system: Mycobacterium tuberculosis; experiment: Antimicrobial activity against isoniazid and rifampin-susceptible Mycobacterium tuberculosis clinical isolates after 7 days by broth microdilution assay; conditions: 168 h
Procedure, shortened: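 Alamar Blue broth microdilution in 7H9GC broth (Middlebrook 7H9 base, glycerol, Casitone, 10% OADC). Drug stock 1 mg/ml in 100% DMSO, diluted in broth to a final 0.03 to 8 μg/ml. M. tuberculosis H37Rv served as the susceptible-strain control. Isoniazid and rifampin resistance was assigned beforehand by the proportion method.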

[2] = test system: Mycobacterium avium complex sp.; experiment: Antimicrobial activity against Mycobacterium avium complex clinical isolates after 7 days by broth microdilution assay; conditions: 168 h
Procedure, shortened: (§1)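 Slowly growing mycobacteria were identified by phenotype and hsp65 PCR-RFLP. MIC by CLSI broth microdilution in cation-adjusted Mueller-Hinton broth with OADC supplement at a final 10%. Final drug range 0.06 to 16 μg/ml. Read after 7 days at 35°C. S. aureus ATCC 29213 was run as a quality control with each plate lot.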

[3] = test system: Mycolicibacterium fortuitum; experiment: Antimicrobial activity against Mycobacterium fortuitum clinical isolates after 7 days by broth microdilution assay; conditions: 168 h
[4] = test system: Mycobacteroides chelonae; experiment: Antimicrobial activity against Mycobacterium chelonae clinical isolates after 7 days by broth microdilution assay; conditions: 168 h
[5] = test system: Mycobacteroides abscessus; experiment: Antimicrobial activity against Mycobacterium abscessus clinical isolates after 7 days by broth microdilution assay; conditions: 168 h
[6] = test system: Mycobacterium kansasii; experiment: Antimicrobial activity against Mycobacterium kansasii after 7 days by broth microdilution assay; conditions: 168 h; procedure, shortened: as §1
[7] = test system: Mycobacterium gordonae; experiment: Antimicrobial activity against Mycobacterium gordonae after 7 days by broth microdilution assay; conditions: 168 h; procedure, shortened: as §1
[8] = test system: Staphylococcus aureus; experiment: Antimicrobial activity against Staphylococcus aureus ATCC 29213 after 72 hrs by broth microdilution assay; conditions: ATCC 29213, 72 h

**Q.** With `COc1c(N2CC[C@@H](C(C)(C)N)C2)c(F)cc2c(=O)c3c(=O)[nH]sc3n(C3CC3)c12` as the compound, how does the MIC50 [1] read?
**A.** 0.0625 µg/mL (≈ 0.145 µM)

**Q.** And the MIC90 [1]?
**A.** 0.125 µg/mL (≈ 0.289 µM)

**Q.** And the MIC50 [2]?
**A.** 0.25 µg/mL (≈ 0.578 µM)

**Q.** And the MIC90 [2]?
**A.** 4 µg/mL (≈ 9.25 µM)

**Q.** What about the MIC50 [3] of the same compound?
**A.** ≤ 0.0625 µg/mL

**Q.** And the MIC90 [3]?
**A.** ≤ 0.0625 µg/mL

**Q.** What about the MIC [4] of the same compound?
**A.** 8 µg/mL (≈ 18.5 µM)

**Q.** What about the MIC [5] of the same compound?
**A.** 16 µg/mL (≈ 37 µM)

**Q.** And the MIC [6]?
**A.** 0.12 µg/mL (≈ 0.277 µM)

**Q.** What about the MIC [7] of the same compound?
**A.** 0.12 µg/mL (≈ 0.277 µM)

**Q.** What about the MIC [8] of the same compound?
**A.** ≤ 0.06 µg/mL

— ChEMBL document CHEMBL1255469, “In vitro activity of a new isothiazoloquinolone, ACH-702, against Mycobacterium tuberculosis and other mycobacteria” (2010)
